Measurements from ChEMBL document CHEMBL4138215, “Discovery of caffeic acid phenethyl ester derivatives as novel myeloid differentiation protein 2 inhibitors for treatment of acute lung injury” (Eur J Med Chem, 2018).
Active and inactive are the calls of the source. The rule behind the calls is not given here.

Key:
[1] = tested on: Peritoneal macrophage; test: Anti-inflammatory activity in ICR mouse peritoneal macrophages assessed inhibition of LPS-induced TNF-alpha production at 10 uM preincubated for 30 to 60 mins followed by LPS stimulation measured after 24 hrs by ELISA; format: functional, cell-based
How it was run: (§1)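 Primary peritoneal macrophages from thioglycollate-elicited ICR mice (3 mL i.p.), collected by PBS lavage and cultured in RPMI-1640 at 37 °C, 5% CO2. Plated at 4*10⁵ cells/well and grown 24 h. Pretreated with compound (30–60 min; screen at 10, dose-response 0.5–10), then LPS for 24 h. TNF-α in the conditioned medium measured by ELISA and expressed relative to LPS alone; DMSO as vehicle.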

[2] = tested on: Mus musculus; test: Anti-inflammatory activity in LPS-induced C57BL/6 mouse model of acute lung injury assessed as decrease in pulmonary congestion in lung tissue at 15 mg/kg, ip pretreated for 30 mins followed by LPS challenge measured after 6 hrs by hematoxylin and eosin staining-based light microscopic analysis; format: functional, organism-based; details: C57/BL6
[3] = tested on: Mus musculus; test: Anti-inflammatory activity in LPS-induced C57BL/6 mouse model of acute lung injury assessed as decrease in lung tissue destruction at 15 mg/kg, ip pretreated for 30 mins followed by LPS challenge measured after 6 hrs by hematoxylin and eosin staining-based light microscopic analysis; format: functional, organism-based; details: C57/BL6
[4] = tested on: Mus musculus; test: Anti-inflammatory activity in LPS-induced C57BL/6 mouse model of acute lung injury assessed as decrease in inflammatory infiltration in lung tissue at 15 mg/kg, ip pretreated for 30 mins followed by LPS challenge measured after 6 hrs by hematoxylin and eosin staining-based light microscopic analysis; format: functional, organism-based; details: C57/BL6
[5] = tested on: Mus musculus; test: Anti-inflammatory activity in LPS-induced C57BL/6 mouse model of acute lung injury assessed as inhibition of TNF-alpha mRNA levels in lung tissue at 20 mg/kg, ip pretreated for 30 mins followed by LPS challenge measured after 6 hrs by RT-PCR analysis; format: functional, organism-based; details: C57/BL6
How it was run: (§2)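 Male C57BL/6 mice given i.p. pretreatment 30 min before intratracheal LPS 5 mg/kg, lungs taken at 6 h. IL-6 and TNF-α mRNA in lung tissue normalized to β-actin and expressed relative to the LPS group.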

[6] = tested on: Mus musculus; test: Anti-inflammatory activity in LPS-induced C57BL/6 mouse model of acute lung injury assessed as inhibition of IL-6 mRNA levels in lung tissue at 20 mg/kg, ip pretreated for 30 mins followed by LPS challenge measured after 6 hrs by RT-PCR analysis; format: functional, organism-based; details: C57/BL6; how it was run: as §2
[7] = tested on: Mus musculus; test: Anti-inflammatory activity in LPS-induced C57BL/6 mouse model of acute lung injury assessed as inhibition of IL-6 levels in plasma at 20 mg/kg, ip pretreated for 30 mins followed by LPS challenge measured after 6 hrs by ELISA; format: functional, organism-based; details: C57/BL6
How it was run: (§3)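 ALI model in male C57BL/6 mice: i.p. pretreatment 30 min before intratracheal LPS (5 mg/kg), euthanasia at 6 h. BALF spun at 1000 rpm for 10 min and the supernatant kept; plasma also collected. IL-6 and TNF-α measured by ELISA as pg/ml, mean ± SEM, n = 7.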

[8] = tested on: Mus musculus; test: Anti-inflammatory activity in LPS-induced C57BL/6 mouse model of acute lung injury assessed as decrease in thicken alveolar septa at 15 mg/kg, ip pretreated for 30 mins followed by LPS challenge measured after 6 hrs by hematoxylin and eosin staining-based light microscopic analysis; format: functional, organism-based; details: C57/BL6
[9] = molecular target: Toll-like receptor 4 (Homo sapiens) (UniProt O00206); test: Binding affinity to TLR4 (unknown origin) by SPR analysis
How it was run: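 SPR: TLR4 protein in acetate buffer immobilized after activation with 40 mM EDC/10 mM sNHS. Compound dilutions in PBS with 0.1% SDS, 0.05% Tween-20 and 5% DMSO; first channel used as reference. Association 120 s, dissociation 120 s, 25 °C; KD derived from binding kinetics.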

[10] = tested on: Peritoneal macrophage; test: Anti-inflammatory activity in ICR mouse peritoneal macrophages assessed inhibition of LPS-induced TNF-alpha production preincubated for 30 to 60 mins followed by LPS stimulation measured after 24 hrs by ELISA; format: functional, cell-based; how it was run: as §1
[11] = tested on: Peritoneal macrophage; test: Anti-inflammatory activity in ICR mouse peritoneal macrophages assessed inhibition of LPS-induced TNF-alpha production at 10 uM preincubated for 30 to 60 mins followed by LPS stimulation measured after 24 hrs by ELISA relative to control; format: functional; how it was run: as §1
[12] = tested on: Mus musculus; test: Anti-inflammatory activity in LPS-induced C57BL/6 mouse model of acute lung injury assessed as decrease in interstitial edema in lung tissue at 15 mg/kg, ip pretreated for 30 mins followed by LPS challenge measured after 6 hrs by hematoxylin and eosin staining-based light microscopic analysis; format: functional, organism-based; details: C57/BL6
[13] = tested on: Mus musculus; test: Anti-inflammatory activity in LPS-induced C57BL/6 mouse model of acute lung injury assessed as decrease in CD68 production in lung tissue at 15 mg/kg, ip pretreated for 30 mins followed by LPS challenge measured after 6 hrs by immumohistochemical staining-based light microscopic analysis; format: functional, organism-based; details: C57/BL6
How it was run: (§4)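 Male C57BL/6 mice, 18–22 g, n = 7 per group. Compound given i.p. 15 mg/kg in 200 µL, or vehicle, 30 min before intratracheal LPS 5 mg/kg; killed 6 h later. Paraffin lung sections, 5 µm, treated with H2O2, blocked in 5% BSA, then primary anti-CD68 or anti-TNF-α overnight at 4 °C. HRP secondary 2 h at 37 °C, DAB stain, light microscopy at 200×.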

[14] = tested on: Mus musculus; test: Anti-inflammatory activity in LPS-induced C57BL/6 mouse model of acute lung injury assessed as inhibition of myeloperoxidase activity in lung tissue at 15 mg/kg, ip pretreated for 30 mins followed by LPS challenge measured after 6 hrs by H2O2 substrate based assay; format: functional, organism-based; details: C57/BL6
How it was run: (§5)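 Male C57BL/6 mice (n = 7) received 15 mg/kg i.p. in 200 µL, or vehicle, 30 min before intratracheal LPS 5 mg/kg; euthanized at 6 h. Total BALF cells counted as counts/ml. Lung MPO activity determined from absorbance change at 460 nm after a 30 min reaction and reported as U/g.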

[15] = tested on: Mus musculus; test: Anti-inflammatory activity in LPS-induced C57BL/6 mouse model of acute lung injury assessed as inhibition of total cell count in BALF at 15 mg/kg, ip pretreated for 30 mins followed by LPS challenge measured after 6 hrs; format: functional, organism-based; details: C57/BL6; how it was run: as §5
[16] = tested on: Mus musculus; test: Anti-inflammatory activity in LPS-induced C57BL/6 mouse model of acute lung injury assessed as inhibition of IL-6 levels in BALF at 20 mg/kg, ip pretreated for 30 mins followed by LPS challenge measured after 6 hrs by ELISA; format: functional, organism-based; details: C57/BL6; how it was run: as §3
[17] = tested on: Mus musculus; test: Anti-inflammatory activity in LPS-induced C57BL/6 mouse model of acute lung injury assessed as inhibition of TNF-alpha levels in plasma at 20 mg/kg, ip pretreated for 30 mins followed by LPS challenge measured after 6 hrs by ELISA; format: functional, organism-based; details: C57/BL6; how it was run: as §3
[18] = tested on: Mus musculus; test: Anti-inflammatory activity in LPS-induced C57BL/6 mouse model of acute lung injury assessed as inhibition of TNF-alpha levels in BALF at 20 mg/kg, ip pretreated for 30 mins followed by LPS challenge measured after 6 hrs by ELISA; format: functional, organism-based; details: C57/BL6; how it was run: as §3
[19] = tested on: Mus musculus; test: Anti-inflammatory activity in LPS-induced C57BL/6 mouse model of acute lung injury assessed as decrease in TNF-alpha production in lung tissue at 15 mg/kg, ip pretreated for 30 mins followed by LPS challenge measured after 6 hrs by immumohistochemical staining-based light microscopic analysis; format: functional, organism-based; details: C57/BL6; how it was run: as §4

Chain of Toll-like receptor 4 (Homo sapiens) (O00206 whole entry): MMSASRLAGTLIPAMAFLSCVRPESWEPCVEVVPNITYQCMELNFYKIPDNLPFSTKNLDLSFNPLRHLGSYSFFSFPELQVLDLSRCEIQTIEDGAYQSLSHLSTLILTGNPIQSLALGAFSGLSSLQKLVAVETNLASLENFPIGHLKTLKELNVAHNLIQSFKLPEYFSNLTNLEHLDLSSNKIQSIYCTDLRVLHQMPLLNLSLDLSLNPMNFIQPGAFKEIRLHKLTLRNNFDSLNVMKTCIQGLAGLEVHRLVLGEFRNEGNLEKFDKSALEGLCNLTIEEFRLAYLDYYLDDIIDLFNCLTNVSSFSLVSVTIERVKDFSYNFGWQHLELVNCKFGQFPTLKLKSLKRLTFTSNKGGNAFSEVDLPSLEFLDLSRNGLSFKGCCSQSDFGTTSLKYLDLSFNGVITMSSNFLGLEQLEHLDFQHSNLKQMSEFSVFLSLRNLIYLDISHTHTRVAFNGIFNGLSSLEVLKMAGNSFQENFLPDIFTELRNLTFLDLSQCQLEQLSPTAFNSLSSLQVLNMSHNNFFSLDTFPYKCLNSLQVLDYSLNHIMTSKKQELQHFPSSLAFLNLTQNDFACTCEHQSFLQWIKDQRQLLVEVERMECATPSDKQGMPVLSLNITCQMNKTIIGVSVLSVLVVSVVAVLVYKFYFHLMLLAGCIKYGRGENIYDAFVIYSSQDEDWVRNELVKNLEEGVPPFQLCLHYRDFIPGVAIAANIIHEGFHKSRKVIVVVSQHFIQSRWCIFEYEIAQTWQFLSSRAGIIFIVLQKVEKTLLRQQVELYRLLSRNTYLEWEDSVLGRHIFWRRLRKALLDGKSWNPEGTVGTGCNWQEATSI

Compound	inhibition [1]	also measured
O=C(/C=C/c1ccc([N+](=O)[O-])cc1)NCCc1ccccc1	inactive	
COc1cc(/C=C/C(=O)NCCc2ccccc2)cc(Br)c1O	Active	
Cc1ncsc1/C=C/C(=O)NCCCc1ccccc1	inactive	
CCCCCCCCNC(=O)/C=C/c1scnc1C	inactive	
COc1cc(OC)c(OC)cc1/C=C/C(=O)NCCc1ccccc1	inactive	
COc1ccc(/C=C/C(=O)NCCc2ccccc2)cc1OC	Active	
COc1cc(COc2cc(/C=C/C(=O)NCCc3ccccc3)ccc2OC)cc(OC)c1	inactive	
COc1cc(/C=C/C(=O)NCCc2ccccc2)ccc1OCc1ccc(C)cc1	Active	
Cc1ncsc1/C=C/C(=O)N[C@@H](Cc1ccc(O)cc1)C(=O)OC(C)(C)C		Activity [2]: Active; Activity [3]: Active; Activity [4]: Active; inhibition [5]: Active; inhibition [6]: Active; inhibition [7]: Active; Activity [8]: Active; Activity [9]: inactive; IC50 [10]: 2.05 µM; inhibition [10]: Dose-dependent effect; inhibition at 10 µM [11]: 82.6%; Activity [12]: Active; Activity [13]: Active; inhibition [14]: Active; inhibition [15]: Active; inhibition [16]: Active; inhibition [17]: Active; inhibition [18]: Active; Activity [19]: Active
CCCCCCCNC(=O)/C=C/c1scnc1C	inactive	
CCCCCCCCCNC(=O)/C=C/c1scnc1C	inactive	
COc1cccc(/C=C/C(=O)NCCc2ccccc2)c1OC	inactive	
COc1ccc(/C=C/C(=O)NCCc2ccccc2)cc1OCc1ccc(C)cc1	inactive	
Cc1ncsc1/C=C/C(=O)N[C@@H](Cc1ccccc1)C(=O)OC(C)(C)C		inhibition at 10 µM [11]: 68.7%
COc1cc(OC)c(/C=C/C(=O)NCCc2ccccc2)c(OC)c1	inactive	
Cc1ncsc1/C=C/C(=O)NCCc1ccccc1		inhibition at 10 µM [11]: 67.3%
O=C(/C=C/c1ccc(O)cc1)NCCc1ccccc1	Active	
Cc1ncsc1/C=C/C(=O)NCCc1ccc(O)cc1	Active	
O=C(/C=C/c1cccnc1)NCCc1ccccc1	Active	
O=C(/C=C/c1ccc2c(c1)OCO2)NCCc1ccccc1	Active	
O=C(/C=C/c1ccc(C(F)(F)F)cc1)NCCc1ccccc1	inactive	
Cc1ccc(/C=C/C(=O)NCCc2ccccc2)o1	Active	

Compound	inhibition [1]	also measured
O=C(/C=C/c1ccc(O)c(O)c1)OCCc1ccccc1 [CAFFEIC ACID PHENETHYL ESTER]		inhibition [7]: Active; IC50 [10]: 4.31 µM; inhibition [14]: Active; inhibition [15]: Active; inhibition [16]: Active; inhibition [17]: Active; inhibition [18]: Active
COc1ccc(/C=C/C(=O)NCCc2ccccc2)c(OC)c1OC	inactive	
COc1ccc(/C=C/C(=O)NCCc2ccccc2)cc1	Active	
CCOC(=O)[C@H](Cc1ccc(O)cc1)NC(=O)/C=C/c1scnc1C		IC50 [10]: 3.19 µM; inhibition [10]: Dose-dependent effect; inhibition at 10 µM [11]: 79.4%
Cc1ncsc1/C=C/C(=O)NCCCCc1ccccc1	inactive	
C=CCOc1ccc(/C=C/C(=O)NCCc2ccccc2)cc1	Active	
Cc1ncsc1/C=C/C(=O)N1CCC(c2ccccc2)CC1	inactive	
Cc1ncsc1/C=C/C(=O)N[C@@H](Cc1ccccc1)C(=O)O	inactive	
O=C(/C=C/c1ccc(N2CCOCC2)cc1)NCCc1ccccc1	Active	
COc1ccc(/C=C/C(=O)NCCc2ccccc2)cc1O	Active	
Cc1ncsc1/C=C(\C#N)C(=O)NCCc1ccccc1	Active	
Cc1ncsc1/C=C/C(=O)N[C@@H](Cc1ccc(O)cc1)C(=O)O	inactive	
COc1cc(/C=C/C(=O)NCCc2ccccc2)cc(OC)c1OC	Active	
CCCCCCCCCCNC(=O)/C=C/c1scnc1C	inactive	
Cc1ncsc1/C=C/C(=O)NCCc1cc2ccccc2[nH]1	inactive	
COc1cc(/C=C/C(=O)NCCc2ccccc2)ccc1O	Active	
COc1ccc2cc(CCNC(=O)/C=C/c3scnc3C)[nH]c2c1	inactive	
COc1ccc(/C=C/C(=O)NCCc2ccccc2)cc1OCc1ccccc1	inactive	
Cc1ccc(/C=C/C(=O)NCCc2ccccc2)s1	Active	
COc1cc(/C=C/C(=O)NCCc2ccccc2)ccc1OCc1ccccc1	Active	
Cc1ncsc1/C=C/C(=O)NCCc1ccc(O)c(O)c1	Active	
